Results gathered from unrelated publications.
AMY2: Pancreatic alpha-amylase (AMY2, Sus scrofa, UniProt P00690)
SLC22A8: Organic anion transporter 3 (SLC22A8, Homo sapiens, UniProt Q8TCC7)
SIRT2: NAD-dependent protein deacetylase sirtuin-2 (SIRT2, Homo sapiens, UniProt Q8IXJ6)
RORC: Nuclear receptor ROR-gamma (RORC, Homo sapiens, UniProt P51449)
FES: Tyrosine-protein kinase Fes/Fps (FES, Homo sapiens, UniProt P07332)
FRK: Tyrosine-protein kinase FRK (FRK, Homo sapiens, UniProt P42685)
polA: DNA polymerase I, thermostable (polA, Thermus aquaticus, UniProt P19821)
CDC7: Cell division cycle 7-related protein kinase (CDC7, Homo sapiens, UniProt O00311)
FGFR3: Fibroblast growth factor receptor 3 (FGFR3, Homo sapiens, UniProt P22607)
Maoa: Amine oxidase [flavin-containing] A (Maoa, Rattus norvegicus, UniProt P21396)

C=C(C)[C@@H]1CCC(C)=C[C@H]1c1c(O)cc(CCCCC)cc1O — IC50 (Prostaglandin E synthase (PTGES, Homo sapiens, UniProt O14684); enzyme activity, inhibitor): > 10000 nM
Cc1cnc(-c2ccc(-c3ccc(NC(=O)Nc4c(F)cc(F)cc4F)cc3F)c3c2C(=O)NC3)[nH]1 — IC50 (Serine/threonine-protein kinase 3 (STK3, Homo sapiens, UniProt Q13188); enzyme activity, inhibitor): 7.1 nM
COc1cc(N2CCN(C)CC2)ccc1Nc1ncc2c(n1)N(C)c1ccccc1C(=O)N2 — IC50 (Serine/threonine-protein kinase DCLK1 (DCLK1, Homo sapiens, UniProt O15075); enzyme activity, inhibitor, mobility shift): > 1000 nM
O=C1Nc2ccc([N+](=O)[O-])cc2/C1=N/NS(=O)(=O)c1ccc(Cl)cc1 — IC50 (AMY2; enzyme activity, inhibitor): 4100 nM
CC(=O)Oc1ccccc1C(=O)Nc1ncc([N+](=O)[O-])s1 — IC50 (SLC22A8; transporter uptake, inhibitor): 154 nM
CCCCCCCCCCCCNC(=S)NCCCC[C@H](NS(C)(=O)=O)C(=O)N[C@H](C)C(=O)N[C@@H](CCCNC(=N)N)C(=O)N1CCOCC1 — IC50 (SIRT2; enzyme activity, inhibitor): 90 nM
O=S(=O)(c1cccc(C(F)(F)F)n1)N1CCc2ccc(OCc3c(F)cccc3Cl)cc21 — IC50 (RORC; ligand displacement, radioligand): 250 nM
CCCCCCCCCCCCNC(=S)NCCCC[C@H](NC(C)=O)C(=O)N[C@@H](C)C(=O)N[C@@H](CCCNC(=N)N)C(N)=O — IC50 (SIRT2; enzyme activity, inhibitor): 50 nM
c1cnc(OC2CCNCC2)c(-c2nc(Cc3cccc4ncccc34)no2)c1 — IC50 (Glycylpeptide N-tetradecanoyltransferase (Plasmodium falciparum, UniProt Q9U419); enzyme activity, inhibitor, fluorescence): 3.5 nM
COc1ccc2c(Oc3ccc4c(C(=O)Nc5ccccc5N)cccc4c3)ccnc2c1 — IC50 (FES; enzyme activity, inhibitor): > 500 nM
O=S(=O)(c1cccc(C(F)(F)F)c1)N1CCc2ccc(OCc3ccccc3OC(F)(F)F)cc21 — IC50 (RORC; ligand displacement, radioligand): 290 nM
COc1cc2nccc(Oc3ccc(NC(=O)c4cc5c(n(-c6ccccc6)c4=O)CCCC5=O)nc3)c2cc1OC — IC50 (FRK; enzyme activity in cells, inhibitor, ATP luminescence): > 100 nM
CCCCCCCC/C=C\CCCCCCCC(=O)Oc1ccc2ccc(=O)oc2c1 — IC50 (polA; enzyme activity, inhibitor): > 200000 nM
O=S(=O)(c1cccc(-c2ccccc2)c1)N1CCc2ccc(OCc3c(F)cccc3Cl)cc21 — IC50 (RORC; ligand displacement, radioligand): 250 nM
N=C(CF)NCCCC[C@H](NC(=O)c1ccccc1)C(N)=O — IC50 (Protein-arginine deiminase type-3 (PADI3, Homo sapiens, UniProt Q9ULW8); enzyme activity, inhibitor): 64400 nM
CC(C)[C@H](N)c1nc2cc(-c3ccnc(F)c3)sc2c(=O)[nH]1 — IC50 (CDC7; enzyme activity, inhibitor): 71.7 nM
O=S(=O)(c1cccc(C(F)(F)F)c1)N1CCc2ccc(OCc3c(Cl)cncc3Cl)cc21 — IC50 (RORC; ligand displacement, radioligand): 180 nM
O=C1OC[C@H]2OC(O)[C@H](O)[C@@H](O)[C@@H]2OC(=O)c2cc(O)c(O)c(O)c2-c2c(O)c(O)c3oc(=O)c4c(c(O)c(O)c5oc(=O)c2c3c54)-c2c1cc(O)c(O)c2O (mixture of isomers) — IC50 (Genome polyprotein, protease (Hepatitis C virus genotype 1b, UniProt Q9WMX2); enzyme activity, inhibitor, fluorescence): < 100 nM
COc1cc(Cl)ccc1COc1ccc2c(c1)N(S(=O)(=O)c1cccc(C(F)(F)F)c1)CC2 — IC50 (RORC; ligand displacement, radioligand): 350 nM
Cc1ccc(NC(=O)c2ccc(C)c(C(F)(F)F)c2)cc1C#Cc1nn(C2CCC(O)CC2)c2ncnc(N)c12 (stereo not shown) — IC50 (FGFR3; enzyme activity, inhibitor, radiometric): 120 nM
CN1CCN(c2ccnc(C(=O)N3CCC[C@H](C(=O)Nc4cccc(-c5ccc6c(c5)C(=O)NC6)c4)C3)c2)CC1 — IC50 (Histone lysine demethylase PHF8, PHD (PHF8, Homo sapiens, UniProt Q9UPP1); cell-free assay, inhibitor, TR-FRET): > 100000 nM
CC1CN(S(=O)(=O)c2cccc(C(F)(F)F)c2)c2cc(OCc3c(F)cccc3Cl)ccc21 (stereo not shown) — IC50 (RORC; ligand displacement, radioligand): 180 nM
COc1cc(C=Cc2cc(-c3ccccc3)nc(O)n2)ccc1O — IC50 (AMY2; enzyme activity, inhibitor, absorbance): 23700 nM
CC(C)[C@@H](N)c1nc2cc(-c3ccncc3F)sc2c(=O)[nH]1 — IC50 (CDC7; enzyme activity, inhibitor): 1470 nM
CC(C)C[C@H](NC(=O)[C@H](Cc1ccccc1)NC(=O)[C@@H](N)Cc1ccc(O)cc1)C(=O)N[C@@H](Cc1ccccc1)C(=O)N[C@@H](CCCNC(=N)N)C(=O)N1CCC[C@H]1C(=O)N[C@@H](CCCNC(=N)N)C(=O)N[C@@H](CC(N)=O)C(N)=O — IC50 (Neuromedin-U receptor 1 (Mus musculus, UniProt O55040); ligand displacement, radioligand; cell membranes): 0.38 nM
O=C(O)c1cc(-c2ccc(F)cc2F)ccc1O — IC50 (SLC22A8; transporter uptake, inhibitor): 720 nM
O=C(O[C@H]1[C@@H]2C=CO[C@@H](O[C@@H]3O[C@H](CO)[C@@H](O)[C@H](O)[C@H]3O)[C@@H]2[C@@]2(CO)O[C@@H]12)c1ccc(O)cc1 — IC50 (SLC22A8; transporter uptake, inhibitor, radiometric; HEK293; 10 min): 83000 nM
O=S(=O)(c1cccc(C(F)(F)F)c1)N1c2cc(OCc3c(F)cncc3Cl)ccc2CC1C(F)(F)F (stereo not shown) — IC50 (RORC; ligand displacement, radioligand): 290 nM
C=CC(=O)Nc1cc(Nc2nccc(Nc3cc(Cl)c(F)cc3C(C)(C)O)n2)c(OC)cc1N1CC[C@@H](N(C)C)C1 — IC50 (FES; enzyme activity, inhibitor; with preincubation): 1760 nM
Cc1cc(Nc2cc(CN3CCOCC3)c3nc(C)c(Cc4ccc(Cl)cc4F)n3n2)n[nH]1 — IC50 (FGFR3; enzyme activity, inhibitor, TR-FRET): 106 nM
CCCCCCCCCCCCNC(=S)NCCCC[C@H](NC(=O)OCc1ccccc1)C(=O)N[C@@H](Cc1c[nH]c2ccccc12)C(=O)N[C@@H](CCC(=O)O)C(N)=O — IC50 (SIRT2; enzyme activity, inhibitor): 100 nM
C[C@H](CCCOc1cccc(CO)c1)[C@H]1CC[C@H]2[C@@H]3CC=C4C[C@@H](O)CC[C@]4(C)[C@H]3CC[C@]12C — IC50 (RORC; reporter gene, inverse agonist, luciferase): 193 nM
COc1ccc(S(=O)(=O)N/N=C2\C(=O)Nc3ccccc32)cc1 — IC50 (AMY2; enzyme activity, inhibitor): 11600 nM
O=C(O)CNC(=O)C(=O)O — IC50 (Hypoxia-inducible factor 1-alpha inhibitor (HIF1AN, Homo sapiens, UniProt Q9NWT6); enzyme activity, inhibitor, mass spectrometry): < 1000 nM
COC(=O)c1cc2ccc(O)cc2oc1=O — IC50 (polA; enzyme activity, inhibitor): 129000 nM
O=S(=O)(c1ccnc(C(F)(F)F)c1)N1CCc2ccc(OCc3c(F)cccc3Cl)cc21 — IC50 (RORC; ligand displacement, radioligand): 230 nM
COc1ccc(S(=O)(=O)N/N=C2\C(=O)Nc3ccc([N+](=O)[O-])cc32)cc1 — IC50 (AMY2; enzyme activity, inhibitor): 8200 nM
O=c1oc(Cl)c(Cl)c2ccccc12 — IC50 (Chymotrypsinogen A (Bos taurus, UniProt P00766); enzyme activity, inhibitor, fluorescence): 2800 nM
CC(=NN=C1CS(=O)(=O)N(C)c2ccccc21)c1ccc(Cl)s1 — IC50 (Maoa; enzyme activity, inhibitor, fluorescence): 1520 nM
CCCCCCCCCCCCCC(=O)NCCCC[C@H](NS(C)(=O)=O)C(=O)N[C@H](C)C(=O)N[C@@H](CCCNC(=N)N)C(N)=O — IC50 (SIRT2; enzyme activity, inhibitor): 740 nM
CNC(=O)c1cc2c(Oc3ccc(NC(=O)C4(C(=O)Nc5ccc(F)cc5)CC4)cc3)ccnc2cc1OC — IC50 (FRK; enzyme activity, inhibitor, radiometric): 13 nM
CCCN1CCN(c2ccc(-c3cncc(Cl)c3N3CCC4(CCNC4=O)CC3)cc2)CC1 — IC50 (Cyclin-dependent kinase 19, with cyclin C (CDK19, Homo sapiens, UniProt Q9BWU1); ligand displacement): 7 nM
CCCCCCCCCCCCNC(=S)NCCCC[C@H](NC(=O)OCc1ccccc1)C(=O)N[C@@H](Cc1c[nH]c2ccccc12)C(=O)N[C@@H](CC(N)=O)C(N)=O — IC50 (SIRT2; enzyme activity, inhibitor): 260 nM
OC[C@@H]1[C@@H](O)[C@H](O)[C@@H](O)[C@@H]2O[C@H]12 — IC50 (Beta-glucosidase (GBA2, Homo sapiens, UniProt Q9HCG7); enzyme activity, inhibitor; pH 7, lysate): 7480 nM
C=C(CC)C(=O)c1ccc(OCC(=O)O)c(Cl)c1Cl — IC50 (SLC22A8; transporter uptake, inhibitor): 662 nM
CC(=NN=C1CS(=O)(=O)N(C)c2ccccc21)c1ccc(C)s1 — IC50 (Maoa; enzyme activity, inhibitor, fluorescence): 1270 nM
